Source: PubChem BioAssay
KCNK3 block: human KCNK3 channel inhibitors, primary screen, CHO cells, FluxOR thallium flux, B-score; FluxOR fluorescence; hits give low values; B-score at 10 µM; Potassium channel subfamily K member 3 (Homo sapiens), O14649; AID 602410, 2012; 0.84% of 340,000 active;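 active means B-score under library mean minus 4 SD, starting fluorescence ratio at most library mean plus 5 SD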;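 further: more negative B-score means stronger inhibition of thallium flux through KCNK3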
Target sequence (O14649 whole entry, looked up): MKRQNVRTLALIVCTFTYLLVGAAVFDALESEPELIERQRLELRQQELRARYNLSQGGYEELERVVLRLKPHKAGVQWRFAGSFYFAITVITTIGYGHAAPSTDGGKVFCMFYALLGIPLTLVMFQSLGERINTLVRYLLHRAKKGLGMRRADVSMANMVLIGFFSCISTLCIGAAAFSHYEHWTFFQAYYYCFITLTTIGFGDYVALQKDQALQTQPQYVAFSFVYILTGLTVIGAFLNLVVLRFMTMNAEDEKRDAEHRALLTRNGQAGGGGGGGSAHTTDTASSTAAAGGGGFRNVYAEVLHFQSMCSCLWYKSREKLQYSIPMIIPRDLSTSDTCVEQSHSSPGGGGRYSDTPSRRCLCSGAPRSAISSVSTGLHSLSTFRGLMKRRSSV
KCNQ1 act: potentiators or activators of KCNQ1 channel, primary screen, cell-based, thallium flux, high-throughput; Potassium voltage-gated channel subfamily KQT member 1 (Homo sapiens), P51787; CHO-K1 KCNQ1, thallium flux FluxOR fluorescence; hits give high values; B-score at 10 µM; 0.35% of 310,000 active; AID 2648, 2010;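 active means fluorescence ratio B-score, a plate-corrected score, at least three library SD, with initial intensity B-score within 5 SD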
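assay system = KCNQ1-transfected CHO-K1 cells | medium = assay buffer with matched DMSO | probe or stimulus = depolarizing K+/Tl+ stimulus, K2SO4 and Tl2SO4 each 12.5 mM in 5x stock | dosing = single dose | incubation = dye 90 min, compound 20 min, room temperature | detection = kinetic FluxOR fluorescence, 10 s baseline plus 110 s post-stimulus | evaluation = ratio B score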
hERG rescue: hERG rescue from dofetilide block, primary screen, cell-based, CHO-hERG, FluxOR thallium flux, dofetilide IC70. Voltage-gated inwardly rectifying potassium channel KCNH2 (Homo sapiens), Q12809. dofetilide IC70 present. 0.51% of 310,000 active. activation (rescue from dofetilide block), less the hit threshold, % at 10 µM;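 active means activation above the mean of controls blocked by dofetilide plus 5 SD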;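 further: thallium influx through hERG after potassium depolarization seen as dye fluorescence rise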
KCNQ1 inh: inhibitors of human KCNQ1 channel, primary screen, cell-based, thallium flux, high-throughput. Potassium voltage-gated channel subfamily KQT member 1 (Homo sapiens), P51787. CHO-K1 KCNQ1, FluxOR thallium flux fluorescence; hits give high values. B-score at 10 µM. 1.3% of 310,000 active. AID 2642, 2010;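 active means compounds whose thallium flux B-score, printed positive for inhibition, exceeds three library SD while starting fluorescence stays within three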;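 further: channel opened by potassium depolarization with thallium stimulus after 20 min compound exposure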
KCNK9 block: KCNK9 potassium channel inhibitors, primary screen, HEK293 cells, thallium flux; FluxOR thallium flux fluorescence; hits give low values; B-score at 10 µM; AID 488922, 2010; 1.2% of 310,000 active; Potassium channel subfamily K member 9 (Homo sapiens), Q9NPC2;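 active means ratio B-score over 3 SD below the library mean, with starting fluorescence within 5 SD of its mean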;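 further: negative B-score means less thallium flux so channel inhibition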
Hits are given with their value; 0 = inactive; - = no result given. Only some compounds are listed: those with a hit (about 3.1% of all), similar ones and a draw of the others.

SMILES | KCNK3 block | KCNQ1 act | hERG rescue | KCNQ1 inh | KCNK9 block
Cc1cc(C)c2ccc(N)nc2c1O | 0 | 0 | 0 | 0 | 0
O=C(Nc1cccc(S(=O)(=O)N2CCCCC2)c1)C1CCN(C(=O)c2ccc(Cl)cc2)CC1 | 0 | - | - | - | -
CNC(=O)c1c(NC(=O)c2nc3ccccc3s2)sc2c1CCC2 | 0 | 0 | 0 | 8 | -7.81
O=C(COc1ccccc1/C=C1\SC(=O)NC1=O)Nc1ccc(F)cc1 | 0 | 0 | 0 | 0 | 0
CCCOc1ccc(C(=O)NNC(=S)NC(=O)c2ccco2)cc1 | 0 | 12 | 18 | 0 | 0
CC(C)CN(C(=O)C1CCC1)c1c(N)n(Cc2ccccc2)c(=O)[nH]c1=O | 0 | - | - | - | -
CN(Cc1ccccc1)C1CCN(Cc2ccccc2[N+](=O)[O-])CC1 | 0 | 0 | 9.8 | 0 | 0
CCOc1cc(/C=N/NC(=O)c2cc(-c3cccc(OC)c3)nc3ccccc23)ccc1O | 0 | 0 | 0 | 0 | 0
COc1cc(C(=O)N2CCN(C(=O)c3ccco3)CC2)c([N+](=O)[O-])cc1OC | 0 | 0 | 0 | 0 | 0
O=C1/C(=C\c2ccc(Br)o2)Cc2ccccc21 | 0 | 0 | 0 | 0 | -9.9
O=C(COc1ccccc1)NC(=S)Nc1ccc(Br)cn1 | 0 | 22 | 0 | 0 | 0
O=C(Cc1ccc([N+](=O)[O-])cc1)Nc1cccc(C(=O)N2CCCCC2)c1 | 0 | - | - | - | -
COc1ccc(OC)c(NC(=O)C(=O)NNC(=O)c2cccs2)c1 | 0 | 0 | 5.5 | 0 | 0
COc1ccc(NC(=O)C(=O)NNC(=O)COc2ccc(OC)cc2)cc1 | 0 | 0 | 7.8 | 0 | 0
Cc1c(C(=O)NCCN2CCOCC2)oc2ccccc12 | 0 | 0 | 48.2 | 0 | 0
O=C(NC(=S)NNC(=O)c1ccco1)c1ccc(Br)cc1 | 0 | 0 | 0 | 6 | 0
CC(=O)Nc1ccc(S(=O)(=O)N2CCSC2c2ccco2)cc1 (stereo unspecified) | 0 | 0 | 0 | 0 | 0
COc1ccccc1CN(C)C(=O)COC(=O)c1c(C)noc1C | 0 | - | - | - | -
COc1ccc(NC(=O)C(=O)NNC(=O)COc2ccc(Cl)cc2)c(OC)c1 | 0 | 69 | 16 | 0 | 0
COc1cc(NC(=S)N2CCN(CCO)CC2)cc(OC)c1 | 0 | 0 | 0 | 0 | 0
CC(=O)Nc1ccc(NC(=O)Nc2ccc3c(c2)N(C)C(=O)CS3)cc1 | 0 | 0 | 0 | 0 | 0
O=C(Cn1c(=O)n(-c2ccccc2)c(=O)c2sccc21)N1CCCC1 | 0 | 0 | 0 | 6 | 0
Cc1ccccc1NC(=S)NC(=O)c1cc(-c2ccccc2)nc2ccccc12 | 0 | 19 | 0 | 0 | 0
NC(=O)N/N=C/c1cn(-c2ccccc2)nc1-c1cccnc1 | - | 0 | 0 | 0 | 0
CCOC(=O)c1c(CSc2ccccc2)n(C)c2cc(Br)c(O)c(CN(C)C)c12 | 0 | 0 | 0 | 0 | -6.7
SMILES | KCNK3 block | KCNQ1 act | hERG rescue | KCNQ1 inh | KCNK9 block
COc1ccc(C(=O)NNC(=O)C(=O)Nc2ccc(C)cc2)cc1 | 0 | 41 | 15 | 0 | 0
O=C(COc1ccc2ccccc2c1Br)Nc1cccnc1 | 0 | 0 | 23 | 0 | 0
Cc1ccc(Oc2cc(NC(=O)CCCn3nc([N+](=O)[O-])c(Cl)c3C)cc([N+](=O)[O-])c2)cc1 | 0 | 0 | 0 | 7 | 0
CCOC(=O)c1c(NC(=O)c2cccs2)sc(C(=O)N(C)C)c1C | 0 | 0 | 0 | 0 | 0
CCc1ccc(-c2cc(C(=O)NCc3ccccn3)c3ccccc3n2)cc1 | 0 | 0 | 0 | 0 | 0
Cc1cccc(NC(=S)NC(=O)c2cc(-c3ccccc3)nc3ccccc23)c1 | 0 | 18 | 6.1 | 0 | 0
Cc1cccc(NCc2ccccc2OCc2ccccc2F)c1 | 0 | 0 | 0 | 9 | -7.5
CCSC1=C(C#N)C(c2ccccc2Cl)C(C(=O)c2cccs2)C(O)(C(F)(F)F)N1 (stereo unspecified) | 0 | 0 | 0 | 0 | 0
CCCn1c(=O)c(C(=O)Nc2ncccc2C)c(O)c2ccccc21 | 0 | 0 | 0 | 0 | 0
CCC/C=N/NC(=O)c1[nH]c2c([N+](=O)[O-])cccc2c1C | 0 | 16 | 0 | 0 | 0
CCCc1noc2c1/C(=N\O)CC(CC(C)SCC)C2 (stereo unspecified) | 0 | 0 | 0 | 0 | -6.96
CC1Cc2ccccc2N1C(=O)CCn1cccn1 (stereo unspecified) | 0 | 0 | 0 | 0 | 0
CCc1cc(=O)[nH]c(SCc2ccc(C)cc2)n1 | 0 | 0 | 4.9 | 0 | 0
COC(=O)C(Cc1ccccc1)NC(=O)CNC(=O)c1ccc(Br)cc1 (stereo unspecified) | 0 | 0 | 0 | 0 | -7.1
CN1CCN(c2c([N+](=O)[O-])cnc3ccccc23)CC1 | 0 | 0 | 0 | 0 | 0
S=c1nc(-c2ccccc2)[nH]n1-c1ccccc1 | 0 | 74 | 14.9 | 0 | 0
O=[N+]([O-])c1cccnc1N1CCCCC1 | 0 | 0 | 0 | 0 | 0
O=C1N=c2ccccc2=C1c1sc(=S)n(NC(=O)c2cccc(O)c2)c1O | 0 | 0 | 0 | 0 | 0
CC1CCN(CC(O)COC2CCC(C(C)(C)C)CC2)CC1 (stereo unspecified) | 0 | - | - | - | -
O=C(COC(=O)/C=C/c1ccc2c(c1)OCO2)NC1CC1 | 0 | 0 | 5.4 | 0 | 0
COc1ccccc1C1N=C(c2ccccc2C)NO1 (stereo unspecified) | 0 | 0 | 0 | 0 | 0
CCCCn1c(SCC(=O)N2CCOCC2)nnc1-c1ccoc1C | 0 | 0 | 0 | 0 | 0
COc1ccccc1C(=O)NCCC(=O)N1CC(C)OC(C)C1 (stereo unspecified) | 0 | - | - | - | -
COc1ccc(OC)c(-c2csc(NC(=O)CSc3ccc([N+](=O)[O-])cc3)n2)c1 | 0 | 0 | 0 | 7 | 0
CCOC(=O)N1CCN(c2nc3ccccn3c(=O)c2C=O)CC1 | 0 | 0 | 0 | 0 | 0
SMILES | KCNK3 block | KCNQ1 act | hERG rescue | KCNQ1 inh | KCNK9 block
Cc1nc(-c2cccc(NC(=O)c3ccc(Br)o3)c2)cs1 | 0 | 0 | 0 | 0 | 0
CCc1c(C)[nH]n(-c2nc(-c3ccccc3)cs2)c1=O | 0 | 0 | 0 | 0 | 0
CC1=NN(c2ccccc2)C(=O)/C1=C\c1c(C)[nH]n(-c2ccccc2)c1=O | 0 | 0 | 0 | 0 | 0
Cc1ccc(S(=O)(=O)N(C)/N=C/c2ccc(N(C)C)cc2)cc1 | 0 | 0 | 0 | 0 | 0
O=C(O)c1ccccc1C(=O)c1ccc(N2CCOCC2)c([N+](=O)[O-])c1 | 0 | 0 | 0 | 0 | 0
N#Cc1nc(COc2ccccc2Cl)oc1NCc1ccc(F)cc1 | 0 | 0 | 0 | 0 | 0
CC(OC(=O)C1CC1)C(=O)Nc1cc(Cl)cc(Cl)c1 (stereo unspecified) | -8.7 | - | - | - | -
CCOC(=O)c1sc2nc(CC(=O)OC)nc(NCc3ccc(F)cc3)c2c1C | 0 | 0 | 0 | 0 | 0
COc1ccc(CN2CCNC(=O)C2CC(=O)N(C)Cc2ccon2)c(OC)c1 (stereo unspecified) | 0 | 0 | 0 | 6 | 0
CCc1noc(C)c1C(=O)OC(C)C(=O)Nc1ccc2c(c1)OCO2 (stereo unspecified) | 0 | - | - | - | -
